Test results: ChEMBL document CHEMBL3352075, “Discovery of potent 1H-imidazo[4,5-b]pyridine-based c-Met kinase inhibitors via mechanism-directed structural optimization” (Bioorg Med Chem Lett, 2015)
One block for each compound: values may come before it.

Key:
[1] = Antiproliferative activity against human EBC1 cells after 72 hrs by sulforhodamine B assay; settings: EBC-1, 72 h
[2] = target: Vascular endothelial growth factor receptor 1 (Homo sapiens) (UniProt P17948); assay: Inhibition of FLT1 (unknown origin) at 1 uM by ELISA method
Outline: (§1)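 Kinase profiling by ELISA kinase assay across a panel of tyrosine kinases, each tested at a single 1.0 µM compound concentration. Read-out is percent inhibition rate.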

[3] = target: Platelet-derived growth factor receptor alpha (Homo sapiens) (UniProt P16234); assay: Inhibition of PDGFRalpha (unknown origin) at 1 uM by ELISA method; outline: as §1
[4] = target: Hepatocyte growth factor receptor (Homo sapiens, UniProt P08581); assay: Inhibition of recombinant c-Met (unknown origin) using poly (Glu,Tyr)4:1 substrate incubated for 60 mins by ELISA method
[5] = target: Macrophage-stimulating protein receptor (Homo sapiens) (UniProt Q04912); assay: Inhibition of RON (unknown origin) at 1 uM by ELISA method; outline: as §1
[6] = target: Tyrosine-protein kinase receptor UFO (Homo sapiens) (UniProt P30530); assay: Inhibition of AXL (unknown origin) at 1 uM by ELISA method; outline: as §1
[7] = target: Fibroblast growth factor receptor 1 (Homo sapiens) (UniProt P11362); assay: Inhibition of FGFR1 (unknown origin) at 1 uM by ELISA method; outline: as §1
[8] = target: Fibroblast growth factor receptor 2 (Homo sapiens) (UniProt P21802); assay: Inhibition of FGFR2 (unknown origin) at 1 uM by ELISA method; outline: as §1
[9] = target: ALK tyrosine kinase receptor (Homo sapiens) (UniProt Q9UM73); assay: Inhibition of ALK (unknown origin) at 1 uM by ELISA method; outline: as §1
[10] = target: Insulin-like growth factor 1 receptor (Homo sapiens) (UniProt P08069); assay: Inhibition of IGF1R (unknown origin) at 1 uM by ELISA method; outline: as §1
[11] = target: Platelet-derived growth factor receptor beta (Homo sapiens) (UniProt P09619); assay: Inhibition of PDGFRbeta (unknown origin) at 1 uM by ELISA method; outline: as §1
[12] = target: Receptor tyrosine-protein kinase erbB-4 (Homo sapiens) (UniProt Q15303); assay: Inhibition of ErbB4 (unknown origin) at 1 uM by ELISA method; outline: as §1
[13] = target: Vascular endothelial growth factor receptor 2 (Homo sapiens) (UniProt P35968); settings: at 1 µM
[14] = target: Proto-oncogene tyrosine-protein kinase Src (Homo sapiens) (UniProt P12931); settings: at 1 µM
[15] = target: Tyrosine-protein kinase ABL1 (Homo sapiens) (UniProt P00519); settings: at 1 µM
[16] = target: Macrophage-stimulating protein receptor (Homo sapiens) (UniProt Q04912); assay: Inhibition of RON (unknown origin) at 0.1 uM by ELISA method
[17] = target: Tyrosine-protein kinase receptor UFO (Homo sapiens) (UniProt P30530); assay: Inhibition of AXL (unknown origin) at 0.1 uM by ELISA method
[18] = target: Fibroblast growth factor receptor 1 (Homo sapiens) (UniProt P11362); settings: 10 nM

SMILES: Nc1nccc(Oc2ccc(NC(=O)C3(C(=O)Nc4ccc(F)cc4)CC3)cc2F)c1NCC(=O)O
IC50 [1]: < 10 µM

SMILES: O=C(Nc1ccc(Oc2nc3c([nH]c(=O)n3CCN3CCNCC3)c3ncccc23)c(F)c1)c1cccn(-c2ccc(F)cc2)c1=O
IC50 [1]: > 50 µM

SMILES: O=C(Nc1ccc(F)cc1)C1(C(=O)Nc2ccc(Oc3ccnc4c3nc3n4CCCC3)c(F)c2)CC1
IC50 [4]: 0.26 µM
IC50 [1]: > 10 µM

SMILES: Nc1c(Oc2ccc(NC(=O)C3(C(=O)Nc4ccc(F)cc4)CC3)cc2F)ccnc1NC(=O)CCl
IC50 [1]: < 10 µM

SMILES: O=C(Nc1ccc(Oc2nc3c([nH]c(=O)n3Cc3ccc(O)cc3)c3ncccc23)c(F)c1)c1cccn(-c2ccc(F)cc2)c1=O
IC50 [1]: > 50 µM

SMILES: CN1CCC(Cn2c(=O)[nH]c3c4ncccc4c(Oc4ccc(NC(=O)c5cccn(-c6ccc(F)cc6)c5=O)cc4F)nc32)CC1
IC50 [1]: 19.8 µM

Second part, led by results:

inhibition [2]: 66.6%
inhibition [3]: 68.4%
SMILES: CCN(CC)CCNC(=O)c1c(C)[nH]c(/C=C2\C(=O)Nc3ccc(F)cc32)c1C

IC50 [4]: 0.209 µM
inhibition [5]: 43.2%
inhibition [6]: 41.6%
inhibition [7]: 7.4%
inhibition [8]: 37.2%
inhibition [9]: 2.5%
inhibition [2]: 13.3%
inhibition [10]: 33.6%
inhibition [3]: 22.6%
inhibition [11]: 0%
inhibition [12]: 24.3%
inhibition [13]: 0%
inhibition [14]: 0%
inhibition [15]: 0%
SMILES: O=C(Nc1ccc(F)cc1)C1(C(=O)Nc2ccc(Oc3ccnc4[nH]c(=O)[nH]c34)c(F)c2)CC1
IC50 [1]: 0.24 µM

inhibition [16]: 100%
inhibition [17]: 100%
SMILES: COc1cc2nccc(Oc3ccc(NC(=O)C4(C(=O)Nc5ccc(F)cc5)CC4)cc3)c2cc1OC

inhibition [18]: 95.1%
SMILES: COc1cc(CCc2cc(NC(=O)c3ccc(N4C[C@@H](C)N[C@@H](C)C4)cc3)n[nH]2)cc(OC)c1

inhibition [10]: 56.6%
SMILES: Nc1ncnc2c1c(-c1cccc(OCc3ccccc3)c1)cn2C1CC(CN2CCC2)C1 (stereo not drawn)
